Where no end group is shown, it is not given here.
How the values were obtained:
MTT cytotoxicity assay = format: cell-based; conditions: human, HeLa cells
In short: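 HeLa cells (1×10^4/well) grown 24 h, then exposed to serially diluted peptides for 1 h at 37 °C. Peptide removed; MTT added (5 mg/ml stock in PBS) in fresh medium for 4 h at 37 °C. Formazan dissolved in DMSO and read at 490 nm. Lethality = (Acon − A)/(Acon − Abl), using untreated cells and cell-free blank. IC50 from semilog curves, three independent measurements.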

HeLa cells = assay: Saporin cytosolic delivery, MTT lethality; format: cell-based; conditions: SAP 10, 20, 50 μg/ml alone, 60 min
In short: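 HeLa seeded at 1×10^4 cells/well and grown 24 h. Cells exposed to saporin, with or without vehicle peptide, for 1 h at 37 °C. After two PBS washes, cells kept in DMEM for 6 h at 37 °C. Viability read by MTT: formazan in DMSO at 490 nm, lethality calculated against untreated cells and cell-free blank.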

Substance	IC50 at 1 h (MTT cytotoxicity assay) [µM]	cell survival with saporin alone (HeLa cells)
ILILILAAKLAKALKKEAKALK-NH2 [LP5]	13	–
KLLKLLKKELKLLK-NH2 [LP1]	> 128	–
SAP: membrane-impermeable ribosome-inactivation protein, 28.6 kDa cargo	–	barely affected
ILILAAKLAKALKKEAKALK-NH2 [LP4]	> 128	–
ILILAAKLLKLLKKELKLLK-NH2 [LP2]	1.3	–
ILILAAKLLKALKKEAKLLK-NH2 [LP3]	12.5	–

Reference: article PMC8639468 (The Journal of Biological Chemistry, 2021)
